Data on 13 molecules can be found in ChEMBL document CHEMBL4049428, “Exploring Derivatives of Quinazoline Alkaloid l-Vasicine as Cap Groups in the Design and Biological Mechanistic Evaluation of Novel Antitumor Histone Deacetylase Inhibitors” (J Med Chem, 2017).

The species entered for one experiment is Homo sapiens. Nature of the experiment: Inhibition of HDAC in human HeLa nuclear extract up to 2 uM using Boc-Lys(Ac)-AMC as substrate measured after 30 mins by fluorometric analysis.
In a further experiment the test system is THP-1. Nature of the experiment: Cytotoxicity against human THP1 cells assessed as growth inhibition at 10 uM after 48 hrs by MTT assay. The experiment is classed as functional. The settings on record: THP-1, 48 h, read-out: GI. An outline of the steps: (§1)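 MTT assay, 48 h exposure; adherent lines seeded 12 h and suspension lines 4 h before compound. Media: RPMI-1640/10% FCS (THP-1, HL-60, Colo-205, Caco-2, A549), DMEM/10% FCS (A549, MIAPaCa-2, MCF-7). MTT 4 h, formazan dissolved in DMSO, absorbance 570 nm. Mean ± S.D of three experiments in triplicate; SAHA 5 µM reference.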

Experiment [1] deals with HL-60. Nature of the experiment: Cytotoxicity against human HL60 cells assessed as growth inhibition at 10 uM after 48 hrs by MTT assay. The experiment is classed as functional. The settings on record: HL-60, 48 h, read-out: GI. Summed up: as §1
For orientation: Tetrazolium dyes change colour on reduction, which living cells bring about.

In experiment [2] the test system is MOLT-4. In words: Cytotoxicity against human MOLT4 cells assessed as growth inhibition at 10 uM after 48 hrs by MTT assay. The experiment is classed as functional. As to conditions: MOLT-4, 48 h, read-out: GI.
The subject of a further experiment is COLO 205. Nature of the experiment: Cytotoxicity against human COLO205 cells assessed as growth inhibition at 10 uM after 48 hrs by MTT assay. The experiment is classed as functional. As to conditions: COLO 205, 48 h, read-out: GI. An outline of the steps: as §1
The next experiment deals with Caco-2. Nature of the experiment: Cytotoxicity against human Caco2 cells assessed as growth inhibition at 10 uM after 48 hrs by MTT assay. Type of experiment: functional. The settings on record: Caco-2, 48 h, read-out: GI. An outline of the steps:
as §1

Experiment [3] relates to MIA PaCa-2. Nature of the experiment: Cytotoxicity against human MIAPaCa2 cells assessed as growth inhibition at 10 uM after 48 hrs by MTT assay. As to conditions: MIA PaCa-2, 48 h, read-out: GI. The experiment is classed as functional. An outline of the steps: as §1
In another experiment the test system is PC-3. Nature of the experiment: Cytotoxicity against human PC3 cells assessed as growth inhibition at 10 uM after 48 hrs by MTT assay. The experiment is classed as functional. As to conditions: PC-3, 48 h, read-out: GI.
For another experiment, the system named is A549. Nature of the experiment: Cytotoxicity against human A549 cells assessed as growth inhibition at 10 uM after 48 hrs by MTT assay. The experiment is classed as functional. The settings on record: A549, 48 h, read-out: GI. An outline of the steps: as §1
Another experiment deals with MCF7. Nature of the experiment: Cytotoxicity against human MCF7 cells assessed as growth inhibition at 10 uM after 48 hrs by MTT assay. As to conditions: MCF7, 48 h, read-out: GI. Type of experiment: functional. Summed up:
as §1

Experiment [4] relates to P388. In words: Antitumor activity against mouse P388 cells implanted in CDF1 mouse assessed as increase in median survival time at 20 mg/kg, ip administered for 9 consecutive days. Type of experiment: functional, organism-based. An outline of the steps: (§2)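 P388 leukemia cells were harvested from 6–7-day-old ascites grown in the peritoneum of female DBA/2 mice. Female CDF1 mice (18–23 g) received 5×10^5 cells i.p. on day 0. Next day they were randomized into groups of 7 and dosed i.p. daily for 9 consecutive days; controls got 0.2 ml normal saline. Mortality was followed to day 18, with median survival time and %T/C calculated.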

In experiment [5] the test system is MIA PaCa-2. In words: Cytotoxicity against human MIAPaCa2 cells assessed as growth inhibition after 48 hrs by MTT assay. As to conditions: MIA PaCa-2, 48 h. The experiment is classed as functional, cell-based. Summed up: as §1
Experiment [6] relates to P388. In words: Antitumor activity against mouse P388 cells implanted in CDF1 mouse assessed as increase in median survival time at 50 mg/kg, ip administered for 9 consecutive days. The experiment is classed as functional. An outline of the steps:
as §2

For experiment [7], the system named is HL-60. In words: Induction of mitochondrial membrane potential loss in human HL60 cells at 1 uM measured after 48 hrs by Rh123 dye-based flow cytometric analysis (reference value: 5.6%). The experiment is classed as functional. Summed up:
(§3)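 Cells seeded in 6-well plates 2-4 h, then 48 h with compound; Rh-123 1 µM added for the final half hour; cells centrifuged, washed twice in PBS, resuspended in PBS, and Ψm loss quantified by flow cytometry as percentage of cells.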
(In general: A flow cytometer gives signals particle by particle.)

Experiment [8] deals with HL-60. Nature of the experiment: Induction of mitochondrial membrane potential loss in human HL60 cells assessed as intact mitochondrial membrane potential at 1 uM measured after 48 hrs by Rh123 dye-based flow cytometric analysis (reference value: 91.3%). Type of experiment: functional. Summed up: as §3
Experiment [9] concerns MOLT-4. Nature of the experiment: Induction of mitochondrial membrane potential loss in human MOLT4 cells at 1 uM measured after 48 hrs by Rh123 dye-based flow cytometric analysis (reference value: 9.6%). The experiment is classed as functional. Summed up: as §3
For experiment [10], the system named is MOLT-4. In words: Induction of mitochondrial membrane potential loss in human MOLT4 cells assessed as intact mitochondrial membrane potential at 1 uM measured after 48 hrs by Rh123 dye-based flow cytometric analysis (reference value: 90.4%). The experiment is classed as functional. Summed up: as §3

The structures appear in SMILES notation. The source made the active and inactive calls. No cut-off for these calls is given here.

As to `O=C(CCCCC(=O)N[C@@H]1CCN(Cc2ccccc2)C1)NO`, in the experiment listed under Homo sapiens, the inhibition result is “inactive”.
For `O=C(CCCC(=O)N[C@@H]1CCN(Cc2ccccc2)C1)NO`, the inhibition entry in the experiment listed under Homo sapiens was “inactive”.
Same read-out and setting: for `O=C(CCCC(=O)N[C@H]1CCN(Cc2ccccc2)C1)NO` the value was “inactive”.
Regarding `O=C(CCCCCCCC(=O)Nc1ccccc1CN1CC[C@H](O)C1)NO`, in the experiment filed under Homo sapiens, the inhibition entry is “Active”. Moreover, the inhibition of growth at 10 µM in the experiment on THP-1 stood at 17%; in the experiment with HL-60 [1], 6%; in the experiment with MOLT-4 [2] it was 30%; in the experiment with COLO 205 it was 7%; in the experiment with Caco-2 it was 5%; with MIA PaCa-2 [3], 2%. For the same molecule, the inhibition of growth at 10 µM with PC-3 turned out to be 12%; with A549, 5%; in the experiment with MCF7, 3%.
With `O=C(CCCCCCCC(=O)N[C@H]1CCN(Cc2ccccc2)C1)NO`, the inhibition result in the experiment filed under Homo sapiens was “inactive”.
As to `O=c1[nH]cc(F)c(=O)[nH]1`, in the experiment on P388 [4], the outcome was Active.
Take `O=C(CCCCCCCC(=O)N[C@@H]1CCN(Cc2ccccc2)C1)NO`: the inhibition result in the experiment listed under Homo sapiens is “inactive”.
On the same count and under the same terms, as for `O=C(CCCCCCC(=O)N[C@@H]1CCN(Cc2ccccc2)C1)NO`, the entry is “inactive”.
Turning to `O=C(CCCC(=O)Nc1ccccc1CN1CC[C@H](O)C1)NO`, in the experiment listed under Homo sapiens, the inhibition entry is “Active”. Further, the inhibition of growth at 10 µM stood at 3% in the experiment on THP-1; 3% in the experiment with HL-60 [1]; 27% with MOLT-4 [2]; 26% in the experiment with COLO 205; 1% in the experiment with Caco-2; 4% in the experiment with MIA PaCa-2 [3]. Also, the figures for the inhibition of growth at 10 µM in the experiment with PC-3, in the experiment with A549 and with MCF7 were 2%, 5% and 5%, respectively.
Consider `O=C(CCCCCCC(=O)N[C@H]1CCN(Cc2ccccc2)C1)NO`, for which the inhibition entry in the experiment filed under Homo sapiens is “inactive”.
Broadly, the IC50 is the concentration needed to halve the response being measured. With `O=C(CCCCCCC(=O)Nc1ccccc1)NO` [VORINOSTAT], in the experiment on MIA PaCa-2 [5], the IC50 came out at 2200 nM. In addition, in the experiment with P388 [6], the outcome was Active. Also, the Activity with HL-60 [7] is listed as 12.9%; in the experiment on HL-60 [8], 75.6%; in the experiment with MOLT-4 [9], 28.4%; in the experiment with MOLT-4 [10] it was 71.6%.
On to `O=C(CCCCC(=O)N[C@H]1CCN(Cc2ccccc2)C1)NO`, for which the inhibition result in the experiment listed under Homo sapiens was “inactive”.
Take `O=C(CCCCC(=O)Nc1ccccc1CN1CC[C@H](O)C1)NO`: the inhibition entry in the experiment filed under Homo sapiens is “Active”. Moreover, the inhibition of growth at 10 µM with THP-1 was 37%; with HL-60 [1] it was 29%; in the experiment on MOLT-4 [2], 38%; with COLO 205 it was 22%; in the experiment on Caco-2, 31%; with MIA PaCa-2 [3], 12%. For the same molecule, the figures for the inhibition of growth at 10 µM in the experiment on PC-3, with A549 and in the experiment with MCF7 were 15%, 19% and 26%, respectively.
